# In ChEMBL document CHEMBL1649165, “Activity profile in vitro of micafungin against Spanish clinical isolates of common and emerging species of yeasts and molds” (2009):
# Experiments:
# Format in all cases: functional
# Mucor = experiment: Antimicrobial activity against Mucor spp.by broth microdilution method
# Method in brief: (§1)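 Filamentous fungus clinical isolates tested by the AFST-EUCAST reference broth microdilution method for moulds. For echinocandins, the endpoint was the minimum effective concentration: the lowest drug concentration giving aberrant hyphal growth, read with an inverted microscope.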
# Aspergillus ochraceus = experiment: Antimicrobial activity against Aspergillus ochraceus by broth microdilution method
# Method in brief: (§2)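 Clinical mould isolates, tested by broth microdilution using the AFST-EUCAST reference method for filamentous fungi. For echinocandins, the endpoint was the minimum effective concentration: the lowest drug concentration giving aberrant hyphal growth, read with an inverted microscope.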
# [Candida] inconspicua = Antimicrobial activity against Candida inconspicua by broth microdilution method; settings: Pichia inconspicua
# Method in brief: (§3)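 Clinical isolates from human patients, tested by broth microdilution using the AFST-EUCAST reference procedure for fermentative yeasts. The MIC was read per that reference method.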
# Yarrowia lipolytica = experiment: Antimicrobial activity against Yarrowia lipolytica by broth microdilution method
# Lichtheimia corymbifera = experiment: Antimicrobial activity against Mycocladus corymbiferus by broth microdilution method; method in brief: as §1
# Trichosporon ovoides = experiment: Antimicrobial activity against Trichosporon ovoides by broth microdilution method
# Method in brief: (§4)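 Nonfermentative yeast clinical isolates (Rhodotorula, Trichosporon) tested by broth microdilution. The EUCAST yeast recommendations were followed strictly, with one minor modification to improve growth. MIC was read as the endpoint.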
# Coprinellus domesticus = experiment: Antimicrobial activity against Hormographiella verticillata by broth microdilution method; method in brief: as §1
# Diutina rugosa = experiment: Antimicrobial activity against Candida rugosa by broth microdilution method; method in brief: as §3
# Aspergillus versicolor = experiment: Antimicrobial activity against Aspergillus versicolor by broth microdilution method; method in brief: as §2
# Phialemonium curvatum = experiment: Antimicrobial activity against Phialemonium curvatum by broth microdilution method; settings: Thyridium curvatum; method in brief: as §1
# Aspergillus nidulans = experiment: Antimicrobial activity against Aspergillus nidulans by broth microdilution method; method in brief: as §2
# Aspergillus = experiment: Antimicrobial activity against Aspergillus spp. by broth microdilution method; method in brief: as §2
# [Candida] zeylanoides = Antimicrobial activity against Candida zeylanoides by broth microdilution method; settings: Dujonia zeylanoides; method in brief: as §3
# Papiliotrema laurentii = experiment: Antimicrobial activity against Cryptococcus laurentii by broth microdilution method
# Method in brief: (§5)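 Clinical isolates of nonfermentative yeasts, tested by broth microdilution following EUCAST recommendations. The only change from that method was a minor modification to improve growth.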
# Aureobasidium pullulans = experiment: Antimicrobial activity against Aureobasidium pullulans by broth microdilution method
# Exophiala jeanselmei = experiment: Antimicrobial activity against Exophiala jeanselmei by broth microdilution method
# [1] = tested on: Cryptococcus deneoformans; experiment: Antimicrobial activity against Cryptococcus neoformans var. neoformans by broth microdilution method; method in brief: as §5
# Debaryomyces hansenii = experiment: Antimicrobial activity against Candida famata by broth microdilution method; method in brief: as §3
# Aspergillus glaucus = experiment: Antimicrobial activity against Aspergillus glaucus by broth microdilution method; method in brief: as §2
# Clavispora lusitaniae = experiment: Antimicrobial activity against Candida lusitaniae by broth microdilution method; method in brief: as §3
# Saksenaea vasiformis = experiment: Antimicrobial activity against Saksenaea vasiformis by broth microdilution method; method in brief: as §1
# Fusarium solani = experiment: Antimicrobial activity against Fusarium solani by broth microdilution method; method in brief: as §1
# Candida tropicalis = experiment: Antimicrobial activity against Candida tropicalis by broth microdilution method; method in brief: as §3
# Pichia kudriavzevii = experiment: Antimicrobial activity against Candida krusei by broth microdilution method; method in brief: as §3
# Aspergillus niger = experiment: Antimicrobial activity against Aspergillus niger by broth microdilution method; method in brief: as §2
# Trichosporon = experiment: Antimicrobial activity against Trichosporon spp. by broth microdilution method; method in brief: as §4
# Naganishia albida = experiment: Antimicrobial activity against Cryptococcus albidus by broth microdilution method; method in brief: as §5
# Rhizopus arrhizus = experiment: Antimicrobial activity against Rhizopus oryzae by broth microdilution method; method in brief: as §1
# Geotrichum candidum = experiment: Antimicrobial activity against Galactomyces geotrichum by broth microdilution method
# Nakaseomyces glabratus = experiment: Antimicrobial activity against Candida glabrata by broth microdilution method; method in brief: as §3
# Magnusiomyces capitatus = experiment: Antimicrobial activity against Dipodascus capitatus by broth microdilution method
# Fusarium equiseti = experiment: Antimicrobial activity against Fusarium equiseti by broth microdilution method; method in brief: as §2
# Acremonium sp. = experiment: Antimicrobial activity against Acremonium sp.by broth microdilution method; method in brief: as §2
# Trichosporon inkin = experiment: Antimicrobial activity against Trichosporon inkin by broth microdilution method; method in brief: as §4
# Aspergillus sydowii = experiment: Antimicrobial activity against Aspergillus sydowii by broth microdilution method; method in brief: as §2
# Ustilago = experiment: Antimicrobial activity against Ustilago spp by broth microdilution method
# Trichoderma = experiment: Antimicrobial activity against Trichoderma spp. by broth microdilution method; method in brief: as §1
# Penicillium = experiment: Antimicrobial activity against Penicillium spp. by broth microdilution method; method in brief: as §1
# Aspergillus flavus = experiment: Antimicrobial activity against Aspergillus flavus by broth microdilution method; method in brief: as §2
# Hortaea werneckii = experiment: Antimicrobial activity against Hortaea werneckii by broth microdilution method
compound,measurement,setting,value
C[C@@H](c1ncncc1F)[C@](O)(Cn1cncn1)c1ccc(F)cc1F [VORICONAZOLE],MIC50,Mucor,> 8 µg/mL
same,MIC90,Mucor,> 8 µg/mL
same,MIC50,Aspergillus ochraceus,0.25 µg/mL
same,MIC90,Aspergillus ochraceus,> 8 µg/mL
same,MIC50,[Candida] inconspicua,0.12 µg/mL
same,MIC90,[Candida] inconspicua,> 8 µg/mL
same,MIC50,Yarrowia lipolytica,0.5 µg/mL
same,MIC90,Yarrowia lipolytica,2 µg/mL
same,MIC50,Lichtheimia corymbifera,> 8 µg/mL
same,MIC90,Lichtheimia corymbifera,> 8 µg/mL
same,MIC50,Trichosporon ovoides,0.5 µg/mL
same,MIC90,Trichosporon ovoides,> 8 µg/mL
same,MIC50,Coprinellus domesticus,4 µg/mL
same,MIC90,Coprinellus domesticus,> 8 µg/mL
same,MIC50,Diutina rugosa,0.12 µg/mL
same,MIC90,Diutina rugosa,> 8 µg/mL
same,MIC50,Aspergillus versicolor,1 µg/mL
same,MIC90,Aspergillus versicolor,2 µg/mL
same,MIC50,Phialemonium curvatum,4 µg/mL
same,MIC90,Phialemonium curvatum,> 8 µg/mL
same,MIC50,Aspergillus nidulans,0.25 µg/mL
same,MIC90,Aspergillus nidulans,1 µg/mL
same,MIC50,Aspergillus,0.25 µg/mL
same,MIC90,Aspergillus,> 8 µg/mL
same,MIC50,[Candida] zeylanoides,0.12 µg/mL
same,MIC90,[Candida] zeylanoides,> 8 µg/mL
same,MIC50,Papiliotrema laurentii,0.5 µg/mL
same,MIC90,Papiliotrema laurentii,> 8 µg/mL
same,MIC50,Aureobasidium pullulans,0.06 µg/mL
same,MIC90,Aureobasidium pullulans,> 8 µg/mL
same,MIC50,Exophiala jeanselmei,0.06 µg/mL
same,MIC90,Exophiala jeanselmei,> 8 µg/mL
same,MIC50,[1],0.12 µg/mL
same,MIC90,[1],0.5 µg/mL
same,MIC50,Debaryomyces hansenii,0.12 µg/mL
same,MIC90,Debaryomyces hansenii,> 8 µg/mL
same,MIC50,Aspergillus glaucus,0.25 µg/mL
same,MIC90,Aspergillus glaucus,> 8 µg/mL
same,MIC50,Clavispora lusitaniae,0.02 µg/mL
same,MIC90,Clavispora lusitaniae,0.02 µg/mL
same,MIC50,Saksenaea vasiformis,> 8 µg/mL
same,MIC90,Saksenaea vasiformis,> 8 µg/mL
same,MIC50,Fusarium solani,> 8 µg/mL
same,MIC90,Fusarium solani,4 µg/mL
same,MIC50,Candida tropicalis,0.03 µg/mL
same,MIC90,Candida tropicalis,0.12 µg/mL
same,MIC50,Pichia kudriavzevii,0.25 µg/mL
same,MIC90,Pichia kudriavzevii,0.5 µg/mL
same,MIC50,Aspergillus niger,1 µg/mL
same,MIC90,Aspergillus niger,2 µg/mL
same,MIC50,Trichosporon,0.5 µg/mL
same,MIC90,Trichosporon,> 8 µg/mL
same,MIC50,Naganishia albida,0.5 µg/mL
same,MIC90,Naganishia albida,> 8 µg/mL
same,MIC50,Rhizopus arrhizus,> 8 µg/mL
same,MIC90,Rhizopus arrhizus,> 8 µg/mL
same,MIC50,Geotrichum candidum,0.5 µg/mL
same,MIC90,Geotrichum candidum,1 µg/mL
same,MIC50,Nakaseomyces glabratus,0.12 µg/mL
same,MIC90,Nakaseomyces glabratus,1 µg/mL
same,MIC50,Magnusiomyces capitatus,0.5 µg/mL
same,MIC90,Magnusiomyces capitatus,1 µg/mL
same,MIC50,Fusarium equiseti,4 µg/mL
same,MIC90,Fusarium equiseti,> 8 µg/mL
same,MIC50,Acremonium sp.,4 µg/mL
same,MIC90,Acremonium sp.,> 8 µg/mL
same,MIC50,Trichosporon inkin,0.06 µg/mL
same,MIC90,Trichosporon inkin,0.12 µg/mL
same,MIC50,Aspergillus sydowii,1 µg/mL
same,MIC90,Aspergillus sydowii,2 µg/mL
same,MIC50,Ustilago,0.5 µg/mL
same,MIC90,Ustilago,> 8 µg/mL
same,MIC50,Trichoderma,4 µg/mL
same,MIC90,Trichoderma,> 8 µg/mL
same,MIC50,Penicillium,2 µg/mL
same,MIC90,Penicillium,8 µg/mL
same,MIC50,Aspergillus flavus,1 µg/mL
same,MIC90,Aspergillus flavus,2 µg/mL
same,MIC50,Hortaea werneckii,0.06 µg/mL
same,MIC90,Hortaea werneckii,> 8 µg/mL
